ChEMBL document CHEMBL1141651, “Discovery of a potent, selective, and orally active proteasome inhibitor for the treatment of cancer” (J Med Chem, 2008)
Active and inactive are the calls of the source. The calls are words filed in the database; no cut-off is given here.

How the values were obtained:
[1] = Half life in Sprague-Dawley rat at 0.8 mg/kg, po; type: ADME, organism-based; design: dose 0.8 mg/kg, route oral; settings: in vivo
Outline: (§1)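 Female Sprague–Dawley rats and CD-1 mice each received a single iv or oral (po) dose. Terminal half-life and systemic clearance were estimated from plasma exposure over time, alongside AUC0→∞, Vss and absolute oral bioavailability.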

[2] = AUC (0 to infinity) in Sprague-Dawley rat at 0.8 mg/kg, po; type: ADME, organism-based; design: dose 0.8 mg/kg, route oral, time infinity; settings: plasma
Outline: (§2)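 Female Sprague–Dawley rats received a single dose by the iv or oral route. AUC from 0 to infinity was reported alongside terminal half-life, Vss, clearance and absolute oral bioavailability.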

[3] = Half life in CD1 mouse at 4 mg/kg, iv; type: ADME, organism-based; design: dose 4 mg/kg, route intravenous; settings: in vivo; outline: as §1
[4] = AUC (0 to infinity) in CD1 mouse at 4 mg/kg, iv; type: ADME, organism-based; design: time infinity, dose 4 mg/kg, route intravenous; settings: plasma
Outline: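 CD-1 mice received a single dose by the iv or oral route. AUC from 0 to infinity was reported with terminal half-life, Vss, clearance and absolute oral bioavailability.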

[5] = Volume of distribution at steady state in CD1 mouse at 4 mg/kg, iv; type: ADME, organism-based; design: dose 4 mg/kg, route intravenous; settings: in vivo, read-out: Vdss
Outline: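 Single-dose pharmacokinetics after iv or oral administration in female Sprague–Dawley rats and in CD-1 mice; plasma exposure (AUC0–∞) used to derive steady-state volume of distribution, clearance, terminal half-life and absolute oral bioavailability.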

[6] = Clearance in CD1 mouse at 4 mg/kg, iv; type: ADME, organism-based; design: dose 4 mg/kg, route intravenous; settings: in vivo; outline: as §1
Caspase-7 (Homo sapiens) = Caspase-7 (Homo sapiens) (UniProt P55210); experiment: Inhibition of human caspase 7 at 10 uM
Caspase-8 (Homo sapiens) = Caspase-8 (Homo sapiens) (UniProt Q14790); experiment: Inhibition of human caspase 8 at 10 uM
Caspase-9 (Homo sapiens) = Caspase-9 (Homo sapiens) (UniProt P55211); experiment: Inhibition of human caspase 9 at 10 uM
Sus scrofa = organism: Sus scrofa; experiment: Inhibition of pig pepsin at 10 uM
[7] = target: Plasminogen (Homo sapiens) (UniProt P00747); experiment: Inhibition of human plasmin at 10 uM
Homo sapiens [8] = organism: Homo sapiens; experiment: Inhibition of human chymotrypsin at 10 uM
[9] = Inhibition of chymotrypsin-like activity of human erythrocyte 20S proteasome
Outline: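 Isolated 20S proteasome purified from human erythrocytes was tested in a fluorimetric kinetic assay of chymotrypsin-like activity. Potency is reported as IC50.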

[10] = Half life in Sprague-Dawley rat at 0.2 mg/kg, iv; type: ADME, organism-based; design: dose 0.2 mg/kg, route intravenous; settings: in vivo; outline: as §1
[11] = AUC (0 to infinity) in Sprague-Dawley rat at 0.2 mg/kg, iv; type: ADME, organism-based; design: dose 0.2 mg/kg, route intravenous, time infinity; settings: plasma; outline: as §2
[12] = Clearance in Sprague-Dawley rat at 0.2 mg/kg, iv; type: ADME, organism-based; design: dose 0.2 mg/kg, route intravenous; settings: in vivo; outline: as §1
[13] = Oral bioavailability in CD1 mouse at 10 mg/kg; type: ADME, organism-based; settings: in vivo
Outline: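 CD-1 mice given a single iv dose (4 mg/kg) and a single oral (po) dose (10 mg/kg). Plasma AUC0-∞ was measured, and absolute oral bioavailability F (%) was calculated from the oral versus iv exposure.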

Mus musculus = experiment: Inhibition of 20S proteasome beta5beta1 subunit binding in human RPMI 8226 cells xenografted mouse; type: functional, organism-based
Cytochrome P450 1A2 = Cytochrome P450 1A2 (Homo sapiens, UniProt P05177); experiment: Inhibition of human recombinant CYP1A2 upto 30 uM; type: ADME; settings: recombinant enzyme
Outline: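 Recombinant human cytochrome P-450 isoforms were tested with fluorescent P-450 substrates, at test concentrations up to 30 µM.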

Cytochrome P450 2C19 = Cytochrome P450 2C19 (Homo sapiens, UniProt P33261); experiment: Inhibition of human recombinant CYP2C19 upto 30 uM; type: ADME; settings: recombinant enzyme
Outline: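 Recombinant human P-450 isoforms (1A2, 2C9, 2C19, 2D6) with fluorescent P-450 substrates; tested at concentrations up to 30 µM to gauge inhibition.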

[14] = target: Calpain-1 catalytic subunit (Homo sapiens) (UniProt P07384); experiment: Inhibition of human calpain 1 at 10 uM
[15] = target: Dipeptidyl peptidase 1 (Bos taurus) (UniProt Q3ZCJ8); experiment: Inhibition of bovine cathepsin C at 10 uM
[16] = target: Cathepsin E (Homo sapiens) (UniProt P14091); experiment: Inhibition of human cathepsin E at 10 uM
Cathepsin G = Cathepsin G (Homo sapiens, UniProt P08311); experiment: Inhibition of human cathepsin G
[17] = target: Pro-cathepsin H (Homo sapiens) (UniProt P09668); experiment: Inhibition of human cathepsin H at 10 uM
Chymase (Homo sapiens) = Chymase (Homo sapiens) (UniProt P23946); experiment: Inhibition of human chymase at 10 uM
[18] = Inhibition of human chymotrypsin
Outline: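 Cross-reactivity was tested against human pancreas α-chymotrypsin using a fluorogenic specific substrate. Results are expressed as IC50.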

[19] = target: Coagulation factor VII (Homo sapiens) (UniProt P08709); experiment: Inhibition of human factor 7a at 10 uM
[20] = target: Coagulation factor X (Homo sapiens) (UniProt P00742); experiment: Inhibition of human factor 10a at 10 uM
[21] = target: Protease (Human immunodeficiency virus 1) (UniProt Q9YQ12); experiment: Inhibition of HIV1 protease at 10 uM
[22] = target: Plasma kallikrein (Homo sapiens) (UniProt P03952); experiment: Inhibition of human plasma kallikrein at 10 uM
[23] = target: Interstitial collagenase (Homo sapiens) (UniProt P03956); experiment: Inhibition of human MMP1 at 10 uM
[24] = target: 72 kDa type IV collagenase (Homo sapiens) (UniProt P08253); experiment: Inhibition of human MMP2 at 10 uM
[25] = target: Stromelysin-1 (Homo sapiens) (UniProt P08254); experiment: Inhibition of human MMP3 at 10 uM
[26] = target: Neutrophil collagenase (Homo sapiens) (UniProt P22894); experiment: Inhibition of human MMP8 at 10 uM
[27] = target: Macrophage metalloelastase (Homo sapiens) (UniProt P39900); experiment: Inhibition of human MMP12 at 10 uM
Caspase-1 (Homo sapiens) = Caspase-1 (Homo sapiens) (UniProt P29466); experiment: Inhibition of human caspase 1 at 10 uM
Caspase-2 (Homo sapiens) = Caspase-2 (Homo sapiens) (UniProt P42575); experiment: Inhibition of human caspase 2 at 10 uM
Renin (Homo sapiens) = Renin (Homo sapiens) (UniProt P00797); experiment: Inhibition of human renin at 10 uM
[28] = target: Prothrombin (Homo sapiens) (UniProt P00734); experiment: Inhibition of human thrombin at 10 uM
[29] = target: Tissue-type plasminogen activator (Homo sapiens) (UniProt P00750); experiment: Inhibition of human TPA at 10 uM
Trypsin (Homo sapiens) = Trypsin (Homo sapiens) (UniProt P07477+P07478+P35030); experiment: Inhibition of human trypsin at 10 uM; type: protein assay
Homo sapiens [30] = organism: Homo sapiens; experiment: Inhibition of human tryptase at 10 uM
[31] = target: Disintegrin and metalloproteinase domain-containing protein 17 (Homo sapiens) (UniProt P78536); experiment: Inhibition of human TACE at 10 uM
[32] = Metabolic stability in rat liver microsomes; type: ADME, Microsome
[33] = Metabolic stability in human liver microsomes; type: ADME, Microsome
[34] = Protein binding in dog plasma; type: ADME, cell-free, Canis lupus familiaris; settings: read-out: PPB (converted)

Sequence of Dipeptidyl peptidase 1 (Bos taurus) (Q3ZCJ8 25-134 limits assumed): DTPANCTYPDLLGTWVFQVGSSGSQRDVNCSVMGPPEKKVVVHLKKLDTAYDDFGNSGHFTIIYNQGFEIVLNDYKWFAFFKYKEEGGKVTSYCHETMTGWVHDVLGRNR
Sequence of Dipeptidyl peptidase 1 (Bos taurus) (Q3ZCJ8 231-394 limits assumed): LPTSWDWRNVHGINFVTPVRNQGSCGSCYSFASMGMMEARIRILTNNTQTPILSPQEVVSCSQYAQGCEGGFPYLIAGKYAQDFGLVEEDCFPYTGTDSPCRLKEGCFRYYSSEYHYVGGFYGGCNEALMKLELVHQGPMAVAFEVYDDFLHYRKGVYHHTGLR
Sequence of Dipeptidyl peptidase 1 (Bos taurus) (Q3ZCJ8 395-463 limits assumed): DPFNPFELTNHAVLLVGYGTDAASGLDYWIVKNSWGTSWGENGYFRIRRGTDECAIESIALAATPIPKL
Sequence of Caspase-7 (Homo sapiens) (P55210 24-198 limits assumed): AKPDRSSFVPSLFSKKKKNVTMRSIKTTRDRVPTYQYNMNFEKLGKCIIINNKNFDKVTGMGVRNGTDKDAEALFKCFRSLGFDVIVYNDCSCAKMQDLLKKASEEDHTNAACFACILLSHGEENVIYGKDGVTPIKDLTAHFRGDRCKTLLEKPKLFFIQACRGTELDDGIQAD
Sequence of Caspase-7 (Homo sapiens) (P55210 207-303 limits assumed): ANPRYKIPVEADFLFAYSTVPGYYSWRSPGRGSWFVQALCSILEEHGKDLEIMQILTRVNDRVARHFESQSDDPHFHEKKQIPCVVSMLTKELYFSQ
Sequence of Renin (Homo sapiens) (P00797 whole entry): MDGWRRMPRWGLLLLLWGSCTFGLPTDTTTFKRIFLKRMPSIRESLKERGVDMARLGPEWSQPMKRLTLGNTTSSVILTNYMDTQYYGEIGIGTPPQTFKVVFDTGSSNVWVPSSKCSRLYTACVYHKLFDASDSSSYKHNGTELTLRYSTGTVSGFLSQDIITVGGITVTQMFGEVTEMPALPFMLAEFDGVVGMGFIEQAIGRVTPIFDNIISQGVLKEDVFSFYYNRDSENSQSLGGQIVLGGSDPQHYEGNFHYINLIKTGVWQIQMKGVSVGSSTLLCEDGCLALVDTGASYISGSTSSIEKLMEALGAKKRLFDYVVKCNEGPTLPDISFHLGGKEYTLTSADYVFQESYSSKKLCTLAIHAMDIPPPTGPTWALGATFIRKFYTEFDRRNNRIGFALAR
Sequence of Interstitial collagenase (Homo sapiens) (P03956 whole entry): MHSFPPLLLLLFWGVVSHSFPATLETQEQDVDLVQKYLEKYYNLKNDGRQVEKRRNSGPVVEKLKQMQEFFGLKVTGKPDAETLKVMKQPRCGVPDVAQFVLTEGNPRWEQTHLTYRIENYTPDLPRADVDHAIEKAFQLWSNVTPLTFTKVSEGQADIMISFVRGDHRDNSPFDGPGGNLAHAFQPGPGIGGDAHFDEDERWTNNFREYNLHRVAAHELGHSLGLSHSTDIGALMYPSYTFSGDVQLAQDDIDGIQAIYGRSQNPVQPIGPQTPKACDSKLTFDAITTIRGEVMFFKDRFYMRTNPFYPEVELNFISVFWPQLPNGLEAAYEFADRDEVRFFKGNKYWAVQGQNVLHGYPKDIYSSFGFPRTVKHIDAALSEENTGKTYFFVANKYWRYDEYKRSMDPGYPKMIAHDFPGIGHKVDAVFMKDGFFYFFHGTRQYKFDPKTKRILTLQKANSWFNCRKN
Sequence of Macrophage metalloelastase (Homo sapiens) (P39900 106-470 limits assumed): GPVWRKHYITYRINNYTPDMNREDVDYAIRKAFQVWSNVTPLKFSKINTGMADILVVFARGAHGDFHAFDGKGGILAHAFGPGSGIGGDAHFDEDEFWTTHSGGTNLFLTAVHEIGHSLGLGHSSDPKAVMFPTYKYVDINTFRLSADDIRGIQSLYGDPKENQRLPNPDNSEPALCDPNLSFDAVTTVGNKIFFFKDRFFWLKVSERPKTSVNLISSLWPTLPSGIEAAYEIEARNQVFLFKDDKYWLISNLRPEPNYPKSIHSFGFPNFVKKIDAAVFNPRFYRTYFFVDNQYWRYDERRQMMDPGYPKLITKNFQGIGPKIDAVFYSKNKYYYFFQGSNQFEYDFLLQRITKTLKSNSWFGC
Sequence of Caspase-1 (Homo sapiens) (P29466 120-297 limits assumed): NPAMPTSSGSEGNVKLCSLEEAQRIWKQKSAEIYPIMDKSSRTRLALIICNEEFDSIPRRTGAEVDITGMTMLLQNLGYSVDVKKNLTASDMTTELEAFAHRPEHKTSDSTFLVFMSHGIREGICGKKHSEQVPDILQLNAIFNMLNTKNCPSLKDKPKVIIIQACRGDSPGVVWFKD
Sequence of Caspase-1 (Homo sapiens) (P29466 317-404 limits assumed): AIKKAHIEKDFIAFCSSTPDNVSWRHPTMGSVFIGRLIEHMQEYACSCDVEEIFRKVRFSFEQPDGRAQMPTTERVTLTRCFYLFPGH
Sequence of Caspase-2 (Homo sapiens) (P42575 170-325 limits assumed): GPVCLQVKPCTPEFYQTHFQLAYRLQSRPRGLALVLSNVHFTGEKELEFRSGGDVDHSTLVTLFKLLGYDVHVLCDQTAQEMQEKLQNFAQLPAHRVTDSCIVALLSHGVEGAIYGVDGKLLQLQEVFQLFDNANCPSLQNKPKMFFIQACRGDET
Sequence of Caspase-2 (Homo sapiens) (P42575 334-452 limits assumed): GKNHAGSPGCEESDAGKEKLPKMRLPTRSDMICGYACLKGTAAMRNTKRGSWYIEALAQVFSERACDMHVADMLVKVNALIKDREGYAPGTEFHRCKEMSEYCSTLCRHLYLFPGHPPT
Sequence of Cytochrome P450 2C19 (P33261 whole entry, canonical isoform): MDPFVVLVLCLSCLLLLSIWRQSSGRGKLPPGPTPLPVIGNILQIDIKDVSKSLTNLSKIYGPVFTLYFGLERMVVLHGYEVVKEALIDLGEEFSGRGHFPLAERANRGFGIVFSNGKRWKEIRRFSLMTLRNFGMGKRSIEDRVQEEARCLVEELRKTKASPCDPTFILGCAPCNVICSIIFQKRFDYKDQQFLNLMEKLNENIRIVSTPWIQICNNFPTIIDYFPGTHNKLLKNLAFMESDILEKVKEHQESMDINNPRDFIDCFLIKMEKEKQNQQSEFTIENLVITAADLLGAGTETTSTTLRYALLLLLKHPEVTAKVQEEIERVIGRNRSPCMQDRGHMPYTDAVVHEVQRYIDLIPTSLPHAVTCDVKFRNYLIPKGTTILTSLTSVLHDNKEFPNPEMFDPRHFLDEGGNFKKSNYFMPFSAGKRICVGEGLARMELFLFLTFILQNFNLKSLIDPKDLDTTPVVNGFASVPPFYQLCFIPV
Sequence of 72 kDa type IV collagenase (Homo sapiens) (P08253 110-660 limits assumed): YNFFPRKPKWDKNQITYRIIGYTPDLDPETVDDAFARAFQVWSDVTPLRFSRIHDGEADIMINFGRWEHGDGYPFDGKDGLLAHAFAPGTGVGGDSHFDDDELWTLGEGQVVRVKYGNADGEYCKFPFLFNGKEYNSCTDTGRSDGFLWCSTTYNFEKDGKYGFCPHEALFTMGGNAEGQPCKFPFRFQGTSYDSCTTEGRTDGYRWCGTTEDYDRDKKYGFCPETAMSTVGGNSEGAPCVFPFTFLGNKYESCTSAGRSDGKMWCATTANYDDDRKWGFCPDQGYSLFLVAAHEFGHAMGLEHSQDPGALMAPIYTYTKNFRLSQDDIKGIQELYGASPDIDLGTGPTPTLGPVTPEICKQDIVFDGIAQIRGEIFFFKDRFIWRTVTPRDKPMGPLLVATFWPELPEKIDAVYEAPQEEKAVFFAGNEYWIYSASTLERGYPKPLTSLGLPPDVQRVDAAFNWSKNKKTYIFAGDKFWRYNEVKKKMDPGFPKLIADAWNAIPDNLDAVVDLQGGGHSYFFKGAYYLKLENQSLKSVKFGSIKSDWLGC
Sequence of Caspase-8 (Homo sapiens) (Q14790 217-374 limits assumed): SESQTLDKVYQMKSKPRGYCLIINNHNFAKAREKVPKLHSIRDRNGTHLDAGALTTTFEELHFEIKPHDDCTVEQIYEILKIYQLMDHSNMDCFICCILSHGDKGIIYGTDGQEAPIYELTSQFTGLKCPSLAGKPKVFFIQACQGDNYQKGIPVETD
Sequence of Caspase-8 (Homo sapiens) (Q14790 385-479 limits assumed): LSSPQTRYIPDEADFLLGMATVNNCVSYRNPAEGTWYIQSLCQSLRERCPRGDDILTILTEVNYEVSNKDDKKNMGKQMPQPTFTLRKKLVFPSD
Sequence of Coagulation factor X (Homo sapiens) (P00742 41-179 limits assumed): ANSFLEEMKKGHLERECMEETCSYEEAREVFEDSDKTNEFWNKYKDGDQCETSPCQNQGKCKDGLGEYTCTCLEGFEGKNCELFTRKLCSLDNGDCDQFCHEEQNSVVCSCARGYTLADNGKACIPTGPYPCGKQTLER
Sequence of Coagulation factor X (Homo sapiens) (P00742 235-488 limits assumed): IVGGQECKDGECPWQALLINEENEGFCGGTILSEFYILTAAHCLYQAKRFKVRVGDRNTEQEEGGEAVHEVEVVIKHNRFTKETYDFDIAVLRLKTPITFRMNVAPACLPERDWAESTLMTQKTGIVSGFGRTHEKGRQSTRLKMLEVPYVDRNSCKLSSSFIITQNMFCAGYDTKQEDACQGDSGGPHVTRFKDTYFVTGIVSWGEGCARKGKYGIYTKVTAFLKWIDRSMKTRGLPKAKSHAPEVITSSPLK
Sequence of Coagulation factor VII (Homo sapiens) (P08709 61-212 limits assumed): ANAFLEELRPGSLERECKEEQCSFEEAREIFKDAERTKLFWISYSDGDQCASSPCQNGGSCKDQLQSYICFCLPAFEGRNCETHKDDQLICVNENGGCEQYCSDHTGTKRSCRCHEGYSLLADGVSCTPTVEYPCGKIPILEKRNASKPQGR
Sequence of Coagulation factor VII (Homo sapiens) (P08709 213-466 limits assumed): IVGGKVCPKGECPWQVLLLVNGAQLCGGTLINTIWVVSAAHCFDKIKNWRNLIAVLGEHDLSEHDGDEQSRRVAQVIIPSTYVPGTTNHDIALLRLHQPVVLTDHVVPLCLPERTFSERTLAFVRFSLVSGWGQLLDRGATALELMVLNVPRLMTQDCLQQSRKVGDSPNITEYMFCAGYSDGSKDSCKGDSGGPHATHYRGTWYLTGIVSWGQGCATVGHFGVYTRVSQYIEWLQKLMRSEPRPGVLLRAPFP
Sequence of Pro-cathepsin H (Homo sapiens) (P09668 116-335 limits assumed, other chains not shown): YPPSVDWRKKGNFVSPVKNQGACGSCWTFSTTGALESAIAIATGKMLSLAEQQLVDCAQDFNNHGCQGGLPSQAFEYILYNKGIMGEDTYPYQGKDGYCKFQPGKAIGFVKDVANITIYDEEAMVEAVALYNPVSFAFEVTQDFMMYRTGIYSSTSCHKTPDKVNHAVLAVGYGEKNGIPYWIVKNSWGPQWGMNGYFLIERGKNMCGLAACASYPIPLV

half-life [1]: 86 h
AUC(0-inf) [2]: 2200 ng·h/mL
half-life [3]: 15 h
AUC(0-inf) [4]: 2910 ng·h/mL
Vd [5]: 10.3 L/kg
clearance [6]: 23.3 mL/min/kg
inhibition (Caspase-7 (Homo sapiens)): 0%
inhibition (Caspase-8 (Homo sapiens)): -2%
inhibition (Caspase-9 (Homo sapiens)): -1%
inhibition (Sus scrofa): -5%
inhibition [7]: -1%
inhibition (Homo sapiens [8]): 59%
IC50 [9]: 0.0038 µM
half-life [10]: 71 h
AUC(0-inf) [11]: 1030 ng·h/mL
clearance [12]: 3.17 mL/min/kg
bioavailability [13]: 39%
Activity (Cytochrome P450 1A2): Not Active
Activity (Cytochrome P450 2C19): Not Active
inhibition [14]: 0%
inhibition [15]: -8%
inhibition [16]: -3%
IC50 (Cathepsin G): 2.11 µM
inhibition [17]: 6%
inhibition (Chymase (Homo sapiens)): 80%
IC50 [18]: 5.33 µM
inhibition [19]: 2%
inhibition [20]: -2%
inhibition [21]: 1%
inhibition [22]: 0%
inhibition [23]: 1%
inhibition [24]: -5%
inhibition [25]: -3%
inhibition [26]: -1%
inhibition [27]: 4%
inhibition (Caspase-1 (Homo sapiens)): 1%
inhibition (Caspase-2 (Homo sapiens)): 1%
inhibition (Renin (Homo sapiens)): -3%
inhibition [28]: 12%
inhibition [29]: 0%
inhibition (Trypsin (Homo sapiens)): 0%
inhibition (Homo sapiens [30]): -3%
inhibition [31]: 1%
half-life [32]: 0.25 h
half-life [33]: > 0.667 h
fraction unbound [34]: 0.001
SMILES: CC(C)C[C@H](NC(=O)[C@@H](NC(=O)c1cccc(-c2ccccc2)n1)[C@@H](C)O)B(O)O [DELANZOMIB]
Activity (Mus musculus): inactive
